Measurements published in PMC10935467 (Acta Pharmaceutica Sinica. B, 2023).
Where a SMILES comes first, the peptide text is derived from it. Where no end group is shown, it is not given here. [ ]: non-standard residue; d: D form.

How the values were obtained:
[1] = In vivo toxicity analysis in MC38 tumor-bearing mice; design: species or system mouse
mouse LAG-3/FGL1 = target: T1, mouse LAG-3/FGL1 (Mus musculus, UniProt Q61790); assay: Blocking assay of mLAG-3/mFGL1 interaction on CHO-K1-mLAG-3 cells; format: binding
T1 sequence (Q61790 24-521): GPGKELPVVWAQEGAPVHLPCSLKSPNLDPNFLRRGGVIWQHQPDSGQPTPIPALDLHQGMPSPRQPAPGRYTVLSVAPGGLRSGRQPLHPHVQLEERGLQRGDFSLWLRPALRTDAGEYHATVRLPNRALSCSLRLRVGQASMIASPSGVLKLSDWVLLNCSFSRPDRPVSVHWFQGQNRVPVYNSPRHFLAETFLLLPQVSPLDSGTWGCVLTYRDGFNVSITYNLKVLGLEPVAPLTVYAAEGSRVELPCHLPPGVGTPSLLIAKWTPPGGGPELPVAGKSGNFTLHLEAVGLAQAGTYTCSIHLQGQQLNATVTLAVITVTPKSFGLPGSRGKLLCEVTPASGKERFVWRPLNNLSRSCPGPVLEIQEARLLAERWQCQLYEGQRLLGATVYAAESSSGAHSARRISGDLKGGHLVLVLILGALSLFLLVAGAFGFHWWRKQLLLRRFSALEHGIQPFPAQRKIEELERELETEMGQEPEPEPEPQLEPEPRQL
Summary of the method: (§1)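 Cells stably expressing human (CHO-K1-hLAG-3) or mouse (CHO-K1-mLAG-3) LAG-3 are pre-incubated with test peptide at graded concentrations for 30 min at 4 °C. Recombinant FGL1-Fc of the matching species is then added for 30 min at 4 °C, followed by PE anti-human IgG1 (anti-Fc). MFI is read by flow cytometry. Blocking % = (MFI no-peptide control − MFI peptide)/MFI no-peptide control × 100. Cells given only anti-Fc-PE serve as background. IC50 is taken from dose–response curves.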

mouse LAG-3-His protein = target: T2, mouse LAG-3-His protein (Mus musculus, UniProt Q61790); assay: MST binding affinity to mLAG-3
T2 sequence (Q61790 24-521): T1 sequence (Q61790 24-521)
Summary of the method: (§2)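 His-tagged LAG-3 (human or mouse) is labeled with RED-tris-NTA 2nd-generation dye. Test peptide is serially diluted in PBST (0.05% Tween-20) and mixed with an equal volume of labeled protein at room temperature for 5 min. Samples are loaded into capillaries for microscale thermophoresis, and KD is fitted from the dose–response curves.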

Human LAG-3-His protein = target: T3, Human LAG-3-His protein (Homo sapiens, UniProt P18627); assay: MST binding affinity to hLAG-3
T3 sequence (P18627 23-525): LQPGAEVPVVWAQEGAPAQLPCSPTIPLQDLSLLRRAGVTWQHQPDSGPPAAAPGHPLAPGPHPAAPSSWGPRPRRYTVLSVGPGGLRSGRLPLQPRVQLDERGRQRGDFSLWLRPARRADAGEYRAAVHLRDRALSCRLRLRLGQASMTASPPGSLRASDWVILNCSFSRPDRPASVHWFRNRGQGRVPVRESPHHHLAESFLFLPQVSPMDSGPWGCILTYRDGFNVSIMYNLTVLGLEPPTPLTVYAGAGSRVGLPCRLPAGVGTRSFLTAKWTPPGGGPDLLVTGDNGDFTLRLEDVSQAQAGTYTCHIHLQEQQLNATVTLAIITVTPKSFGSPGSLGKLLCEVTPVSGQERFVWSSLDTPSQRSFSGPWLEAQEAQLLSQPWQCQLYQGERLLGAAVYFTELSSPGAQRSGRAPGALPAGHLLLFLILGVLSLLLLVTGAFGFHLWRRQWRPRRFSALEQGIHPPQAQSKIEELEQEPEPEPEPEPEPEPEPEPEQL
Summary of the method: as §2

[2] = tested on: MC38 tumors in C57BL/6 mice; assay: MC38 tumor model, LFOP alone or combined with radiotherapy; format: in vivo, mouse
Summary of the method: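 In MC38 tumor-bearing C57BL/6 mice, tumors of about 100 mm3 receive local 20 Gy irradiation. Test peptide at 5.8 mg/kg is given starting the same day, with or without irradiation; saline and RT-alone groups are included. Tumor volume (½ × length × width × height) and body weight are recorded every two days for 14 days, and tumors are weighed at the end. n = 5.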

[3] = tested on: H22 tumors in BALB/c mice; assay: H22 tumor model; format: in vivo, mouse; conditions: daily for 14 days, LFP-D1 3 mg/kg, LFOP 5.8 mg/kg, n = 5
Summary of the method: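 H22 cells (2 × 10^6) are injected subcutaneously into the right flank of six-week-old female BALB/c mice. Dosing is daily once tumors reach about 50 mm3: 3 mg/kg, 2.5 mg/kg, both combined, or 5.8 mg/kg of the fused peptide (equimolar to 3 mg/kg). Tumor volume (½ × length × width × height) and body weight are recorded every two days over 14 days of treatment.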

hPD-1/hPD-L1 = hPD-1/hPD-L1 (Homo sapiens, UniProt Q9NZQ7); assay: Blocking assay of hPD-1/hPD-L1 interaction; format: binding; conditions: 100 μmol/L, n = 3, compared with OPBP-1(8–12)
human LAG-3/FGL1 = target: T4, human LAG-3/FGL1 (Homo sapiens, UniProt P18627); assay: Blocking assay of hLAG-3/hFGL1 interaction on CHO-K1-hLAG-3 cells; format: binding; conditions: 100 μmol/L, n = 3, compared with LFP-D1
T4 sequence (P18627 23-525): T3 sequence (P18627 23-525)
Summary of the method: as §1

[4] = LFP-D1 treatment vs normal saline, n = 5

hPD-1/hPD-L1, sequence (Q9NZQ7 19-239 limits assumed): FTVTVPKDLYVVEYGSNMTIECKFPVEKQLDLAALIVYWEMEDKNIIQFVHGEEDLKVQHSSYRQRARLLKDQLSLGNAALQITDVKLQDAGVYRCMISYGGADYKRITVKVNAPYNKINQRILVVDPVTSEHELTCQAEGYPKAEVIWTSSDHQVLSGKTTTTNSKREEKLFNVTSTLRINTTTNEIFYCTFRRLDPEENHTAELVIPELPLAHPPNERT

Molecule	Liver index ([1]; LFP-D1 treatment vs normal saline, liver weight (mg) to body weight (g), n = 5)	ALT level in mice serum [1, 4]	AST level in mice serum [1, 4]	IC50 (mouse LAG-3/FGL1) [µM]	Kd (mouse LAG-3-His protein) [µM]	Kd (Human LAG-3-His protein) [µM]	Tumor progression of MC38 tumors ([2]; LFOP 5.8 mg/kg alone, 14 days, n = 5)	Tumor growth of MC38 tumors ([2]; LFOP 5.8 mg/kg combined with RT (local 20 Gy), 14 days, n = 5)	Tregs after treatment ([2]; treatment with LFOP, data not shown)	Tumor growth in H22 tumor model [3]	Blocking efficacy on hPD-1/hPD-L1 interaction (hPD-1/hPD-L1)	Blocking efficacy on hLAG-3/hFGL1 interaction (human LAG-3/FGL1)	Histopathology of major organs (H&E staining) ([1]; heart, liver, spleen, lung, kidney after treatment with LFOP, RT or both)	Body weight of the mice among groups at ultimate time ([1]; normal saline, RT 20 Gy, LFOP 5.8 mg/kg, LFOP + RT, 14 days, n = 5)	ALT and AST levels in serum ([1]; normal saline, RT 20 Gy, LFOP 5.8 mg/kg, LFOP + RT, n = 5)
CSCC[C@@H](N)C(=O)N[C@@H](Cc1c[nH]cn1)C(=O)N[C@@H](CCCNC(=N)N)C(=O)N1CCC[C@H]1C(=O)N1CCC[C@H]1C(=O)N[C@@H](CO)C(=O)N[C@@H](C(=O)O)[C@H](C)O [LFP-D1] (H-[dM]HRPPS[dT]-OH)	no significant difference	no significant difference	no significant difference	17.5 ± 2.2	10.9 ± 3.3	15.7 ± 6.7									
CSCC[C@@H](N)C(=O)N[C@@H](Cc1c[nH]cn1)C(=O)N[C@@H](CCCNC(=N)N)C(=O)N1CCC[C@H]1C(=O)N1CCC[C@H]1C(=O)N[C@@H](CO)C(=O)N[C@@H](C(=O)NCC(=O)N[C@@H](CO)C(=O)N[C@H](CCCNC(=N)N)C(=O)N[C@@H](C(=O)N[C@H](Cc1ccc(O)cc1)C(=O)N[C@H](CO)C(=O)N[C@H](Cc1ccccc1)C(=O)O)C(C)C)[C@H](C)O [LFOP] (H-[dM]HRPPS[dT]GS[dR][dV][dY][dS][dF]-OH; N-terminus and C-terminus assumed)							slowed tumor progression	effectively controlled tumor growth even partial regression	decreased	significantly inhibited the tumor growth	in line with its parental peptide	in line with its parental peptide	no abnormalities	no significant differences	indiscriminate
MHRPPST [LFP-6]				47.2 ± 2.2	14.6 ± 3.3	16.1 ± 5.5									
